Measurements reported in paper PMC9073098 (RSC Advances, 2019).

Assay: Absorption and fluorescence measurements
Format: physicochemical
Conditions: for Absorption maximum λmaxAb / Fluorescence quantum yield ΦF: CM : ACN (4 : 1, v/v); for Absorption maximum λmaxAb: RPMI 1640 cell medium pH 7.5, 25 °C, c = 0.6 μM; for Fluorescence quantum yield ΦF: cell medium pH 7.5, 25 °C, average of three measurements; for Extinction coefficient ε: PB : ACN (4 : 1, v/v), 10 mM phosphate buffer pH 7.5, 25 °C
Method in brief: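 UV-Vis absorption and corrected fluorescence spectra at 25 °C in 1 cm quartz cells, ~0.5–0.6 μM dye in 10 mM phosphate buffer pH 7.5 or RPMI 1640 medium pH 7.5 (serum containing acetylcholinesterase). Excitation 532 and 710 nm. ΦF relative to ICG in methanol (0.044) and Cy3 in PBS (0.04), absorbance 0.04–0.06 at excitation. Three independent measurements averaged, reproducibility within 5%.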

Row | SMILES | Absorption maximum λmaxAb | Fluorescence quantum yield ΦF | Extinction coefficient ε
1 | CN1C(=CC=C2CCCC(=CC=C3N(CCCCCC(=O)O)c4ccccc4C3(C)C)C2=O)C(C)(C)c2ccccc21 [RD, 6-(3,3-Dimethyl-2-(2-(2-oxo-3-(2-(1,3,3-trimethylindolin-2-ylidene)ethylidene)cyclohexylidene)ethylidene)indolin-1-yl)hexanoic acid] | 526 nm | 2.6 ± 0.1% | 57 000 M^−1 × cm^−1
2 | C[N+]1=C(C=CC2=C(OC(=O)CCCc3ccc(N(CCCl)CCCl)cc3)C(=CC=C3N(CCCCCC(=O)O)c4ccccc4C3(C)C)CCC2)C(C)(C)c2ccccc21 [IRD-CLB, 2-(2-(2-((4-(4-(bis(2-chloroethyl)amino)phenyl)butanoyl)oxy)-3-(2-(1-(5-carboxypentyl)-3,3-dimethylindolin-2-ylidene)ethylidene)cyclohex-1-en-1-yl)vinyl)-1,3,3-trimethyl-3H-indol-1-ium] | 785 nm | 6.3 ± 0.5% | 160 000 M^−1 × cm^−1
